This is a sample that favours compounds with a hit; in the whole collection about 3.7% have one here.
KCNQ1 pot = potentiates or activates the human KCNQ1 potassium channel | CHO-K1 KCNQ1, thallium flux FluxOR fluorescence; stronger effect = higher value | P51787 | B-score at 10 µM | actives 0.35% (n = 310,000);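 active means fluorescence ratio B-score, a plate-corrected score, at least three library SD, with initial intensity B-score within 5 SD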
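System: CHO-K1 cells stably expressing KCNQ1 / Medium: assay buffer for compound exposure, DMSO matched across wells / Reagent: thallium- and potassium-containing depolarizing buffer / Compound: one concentration, matched DMSO / Incubation: 20 min compound pretreatment at room temperature / Measured by: kinetic FluxOR fluorescence, 10 s baseline plus 110 s post-stimulus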
hERG protect = compounds protecting human hERG from proarrhythmic drug block; CHO-hERG, FluxOR thallium flux, dofetilide IC70 present; activation (rescue from dofetilide block), less the hit threshold, % at 10 µM; actives 0.51% (n = 310,000); Q12809;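 active means activation above the mean of controls blocked by dofetilide plus 5 SD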;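 further: thallium influx through hERG after potassium depolarization seen as dye fluorescence rise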
Target sequence (Q12809 whole entry, looked up): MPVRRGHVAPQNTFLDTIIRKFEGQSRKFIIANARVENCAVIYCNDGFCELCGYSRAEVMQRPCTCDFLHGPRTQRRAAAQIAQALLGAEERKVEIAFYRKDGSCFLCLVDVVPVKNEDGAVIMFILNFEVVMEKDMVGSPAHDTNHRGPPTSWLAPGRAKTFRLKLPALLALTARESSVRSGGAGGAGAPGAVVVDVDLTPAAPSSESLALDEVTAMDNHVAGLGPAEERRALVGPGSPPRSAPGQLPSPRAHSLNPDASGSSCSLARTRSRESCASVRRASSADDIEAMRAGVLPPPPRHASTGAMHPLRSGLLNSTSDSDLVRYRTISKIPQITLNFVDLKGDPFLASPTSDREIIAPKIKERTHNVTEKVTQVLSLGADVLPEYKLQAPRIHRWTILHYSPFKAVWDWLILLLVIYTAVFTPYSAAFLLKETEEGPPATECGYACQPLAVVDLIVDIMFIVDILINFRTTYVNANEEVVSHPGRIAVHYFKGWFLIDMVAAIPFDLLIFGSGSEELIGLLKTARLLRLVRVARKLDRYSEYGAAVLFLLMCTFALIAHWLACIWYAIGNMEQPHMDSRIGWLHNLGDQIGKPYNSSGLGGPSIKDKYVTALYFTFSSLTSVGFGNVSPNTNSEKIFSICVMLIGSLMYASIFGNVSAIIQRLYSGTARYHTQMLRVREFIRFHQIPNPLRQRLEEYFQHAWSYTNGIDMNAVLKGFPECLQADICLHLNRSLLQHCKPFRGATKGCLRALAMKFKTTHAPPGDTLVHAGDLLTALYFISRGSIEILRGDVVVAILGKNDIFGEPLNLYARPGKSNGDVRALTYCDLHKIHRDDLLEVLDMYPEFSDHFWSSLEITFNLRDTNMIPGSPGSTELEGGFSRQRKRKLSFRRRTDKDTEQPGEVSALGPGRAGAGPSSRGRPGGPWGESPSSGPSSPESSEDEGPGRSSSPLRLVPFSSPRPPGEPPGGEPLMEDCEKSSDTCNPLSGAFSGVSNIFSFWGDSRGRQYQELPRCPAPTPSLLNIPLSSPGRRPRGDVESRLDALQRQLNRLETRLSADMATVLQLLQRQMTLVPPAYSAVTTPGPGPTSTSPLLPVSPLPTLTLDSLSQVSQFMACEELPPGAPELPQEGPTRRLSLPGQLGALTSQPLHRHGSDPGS
KCNK9 block = human KCNK9 channel inhibition; Q9NPC2; AID 488922; HEK293 KCNK9, FluxOR thallium flux fluorescence; stronger effect = lower value; actives 1.2% (n = 310,000); B-score at 10 µM;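 active means ratio B-score over 3 SD below the library mean, with starting fluorescence within 5 SD of its mean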;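 further: negative B-score means less thallium flux so channel inhibition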
Kir21 inh = Kir2.1 (mouse) channel inhibition. actives 0.85% (n = 310,000). B-score at 10 µM. AID 1672. P35561. HEK293-Kir2.1, FluxOR thallium flux fluorescence; stronger effect = lower value;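 active means fluorescence ratio B-score at or below minus 3 SD of library scores, with starting-brightness B-score within 2 SD, cut at about -4.2 in these data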;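 further: channel flux triggered by added potassium and thallium sulfate stimulus; B-score of peak minus minimum fluorescence over baseline after thallium stimulus; more negative B-score means stronger Kir2.1 block with less thallium influx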
KCNK3 block = human KCNK3 channel inhibition, primary screen. CHO-KCNK3 thallium flux, FluxOR fluorescence; stronger effect = lower value. B-score at 10 µM. actives 0.84% (n = 340,000);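 active means B-score under library mean minus 4 SD, starting fluorescence ratio at most library mean plus 5 SD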;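 further: more negative B-score means stronger inhibition of thallium flux through KCNK3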
KCNQ1 inh = blocks the human KCNQ1 potassium channel | CHO-K1 KCNQ1, FluxOR thallium flux fluorescence; stronger effect = higher value | actives 1.3% (n = 310,000) | B-score at 10 µM | AID 2642;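 active means compounds whose thallium flux B-score, printed positive for inhibition, exceeds three library SD while starting fluorescence stays within three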;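 further: channel opened by potassium depolarization with thallium stimulus after 20 min compound exposure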
KCNK9 block conf = confirmation of human KCNK9 potassium channel inhibitors | shares compounds with KCNK9 block | HEK293 KCNK9 cells, FluxOR thallium flux fluorescence | inhibition, % at 10 µM | actives 43% (n = 4,900);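 active means thallium signal inhibited by more than 5 SD of the compound-free buffer control wells, on both duplicate plates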
Kir2-1 spec = mouse Kir2.1 off-target activity of KCNK9 modulators | shares compounds with KCNK9 block | Kir2.1 cells, FluxOR thallium flux fluorescence | inhibition, % at 10 µM | actives 4% (n = 4,900) | AID 492993;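 active means thallium signal drop more than 5 SD beyond the mean of the no-compound control wells, seen in both duplicate plates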;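 further: signal is fluorescence rise after thallium addition divided by baseline fluorescence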
HEK293 Tl ctr = non-induced cell nonspecific activity of KCNK9 modulators; shares compounds with KCNK9 block; inhibition, % at 10 µM; actives 40% (n = 4,900); non-induced KCNK9-HEK293, FluxOR thallium flux;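 active means thallium signal drop beyond 5 SD of the untreated control mean, on both duplicate plates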
Numbers stand for hits; - = inactive; . = no result shown; ! = repeats disagree.

SMILES	KCNQ1 pot	hERG protect	KCNK9 block	Kir21 inh	KCNK3 block	KCNQ1 inh	KCNK9 block conf	Kir2-1 spec	HEK293 Tl ctr
COc1ccccc1C#Cc1ccc2c(=O)c3ccccc3n(C)c2c1	-	-	-9.7	-	-	-	44%	-	-
Cc1cc(C)c(C)c(S(=O)(=O)N2CCC(C(=O)NCCCN3CCOCC3)CC2)c1C	.	.	.	.	-	.	.	.	.
CCCn1c(SCC(=O)Nc2cc(Cl)ccc2OC)nc(O)cc1=O	.	.	.	.	-	.	.	.	.
COc1ccc(CNc2nnnn2C)c(OC)c1	-	-	-	-	-	-	.	.	.
O=C(NCCNC(=O)c1ccccn1)c1ccc(-c2ccccc2)cc1	-	-	-	-	-	-	.	.	.
O=C(c1ccc(Cl)c(S(=O)(=O)N2CCCCCC2)c1)N1CCCC(C(F)(F)F)C1 (centres undefined)	-	-	-	-	-	-	-	-	-
CCc1cc(=O)n2c([nH]c3ccccc32)c1C#N	-	-	-	-	-	-	.	.	.
CCN(CC(=O)Nc1ccc2c(c1)OCCO2)C(=O)CCc1ccccc1Cl	.	.	.	.	-	.	.	.	.
CCc1ccccc1NC(=O)c1ccc(-n2c(C)ccc2C)cc1	-	-	-8.5	-	-	-	32%	-	-
Cc1cc(C)c(C#N)c(SCc2cc3c(cc2Cl)OCO3)n1	-	-	-8.5	-	-	-	36%	-	36%
COc1cc(OC)c2ccc(=O)oc2c1C(CCN1CCN(c2ccccc2)CC1)c1ccc(N(C)C)cc1 (centres undefined)	-	-	-	-	-	-	-	-	-
Cc1sc(NC(=O)c2ccco2)c(CN2CCN(c3ccccn3)CC2)c1C	-	-	-12	-	-9.8	-	48%	-	30%
Cc1ccccc1NC(=S)NCc1ccc2[nH]c3c(c2c1)CCCC3	-	-	-	-	-	-	-	-	-
CCN1/C(=C/c2cc[n+](CCCS(=O)(=O)[O-])c3ccccc23)Sc2ccccc21	-	-	-	-	-	-	.	.	.
CC1CCN(C(=O)c2ccc3c(Cl)c4c(nc3c2)CCCC4)CC1	-	-	-	-	-	-	-	-	-
CSc1ccc(C(=O)C2CCCN(C(=O)c3ccsc3)C2)cc1 (centres undefined)	-	-	-	-	-	-	-	-	-
CC#CC(=O)N1CCCC(C(=O)c2ccc(SC)cc2)C1 (centres undefined)	-	-	-	-	-	-	.	.	.
COc1ccc(/C=N/NC(=O)CSc2nnc(CCCc3ccc(OC)c(C)c3)o2)cc1	-	-	-	-	-	-	-	-	-
CCCC[C@H]1COCCS(=O)(=O)N1Cc1ccc(Br)cc1	-	-	-8.32	-	-	-	37.0%	-	42.5%
CC(C)OC(=O)CSc1nc(Cc2cccs2)nc2ccccc12	-	-	-12	-4.4	-	-	54%	45%	32%
Cc1ccc(C(=O)Nc2cccc(O)c2)cc1S(=O)(=O)N1CCCCCC1	-	-	-	-	-	-	.	.	.
COc1ccc(NC2CCCN(C(=O)c3ccc4[nH]c(C)c(C)c4c3)C2)cc1OC (centres undefined)	-	-	-	-	-	-	.	.	.
O=C(N/N=C\c1cccc(Cl)c1)c1ccc(Cn2cc(Br)c([N+](=O)[O-])n2)o1	-	-	-16	-	-	-	68%	-	32%
Cc1ccc(OCC(=O)NC(=S)Nc2ccc(Br)c(C)n2)cc1	-	-	-	-	-	-	.	.	.
COc1ccc(C)cc1NC(=O)CCc1ccc(S(=O)(=O)N2CCOCC2)cc1	.	.	.	.	-	.	.	.	.
SMILES	KCNQ1 pot	hERG protect	KCNK9 block	Kir21 inh	KCNK3 block	KCNQ1 inh	KCNK9 block conf	Kir2-1 spec	HEK293 Tl ctr
Cc1nn(-c2ccccc2)c(N2CCCC2)c1/C=N/NC(=S)Nc1ccccc1C(F)(F)F	-	-	-9.1	-	-	-	44%	-	-
O=C(/C=C/c1ccc(-c2ccccc2[N+](=O)[O-])o1)c1ccccc1	-	-	-8.5	-	-	-	40%	-	28%
O=C(NCCS(=O)(=O)N1CCCC1)c1ccccc1	-	-	-	-	-	-	.	.	.
COc1cc(N)c(Cl)cc1C(=O)OCC(=O)NCC1CCCCC1	.	.	.	.	-	.	.	.	.
O=C(COC(=O)C1C2CC3OC(=O)C1C3C2)Nc1cccc(Cl)c1 (centres undefined)	-	-	-	-	-	-	.	.	.
Cc1ccc(-c2cn(-c3ccccc3)c(SCC(N)=O)n2)cc1C	-	-	-	-	-	-	.	.	.
COc1ccc(NC(=O)C23CC4CC(C2)CC(c2ccccc2)(C4)C3)c(OC)c1	-	-	-	-	-	-	-	-	-
Cc1ccc(S(=O)(=O)Oc2ccc(/C=C3\C(=N)N4N=C(S(C)(=O)=O)SC4=NC3=O)cc2)cc1	-	-	-	-	-	-	-	-	-
O=C1c2ccccc2C(Nc2ccc(Cl)cn2)N1c1ccccn1 (centres undefined)	-	-	-9.75	-	-	-	37.0%	-	-
c1ccc(-c2cc3c(N4CCN(c5ncccn5)CC4)ncnc3s2)cc1	-	-	-	-	-	-	-	-	-
CCc1ccc(CN(C)CC(=O)Nc2ccc3c(c2)CCC3)cc1	-	-	-	-	-	-	-	-	-
CC(=O)c1cccc([N+](=O)[O-])c1	.	.	.	.	-	.	.	.	.
CCOc1ccccc1NC(=O)N1CCC(NC(=O)C2CCCCC2)CC1	-	-	-	-	-	-	.	.	.
Cn1c(SCC(=O)NCc2ccccc2)ncc(C(=O)Nc2ccccc2)c1=O	-	-	-	-	-	-	.	.	.
O=[N+]([O-])c1ccc(COc2cccc(CN3CCCCC3)c2)cc1	.	.	.	.	-	.	.	.	.
COc1cc2cc(CCCOC(=O)c3ccco3)oc(=O)c2cc1OC	.	.	.	.	-	.	.	.	.
COc1ccc(C2Nc3ccccc3C(=O)N2Cc2ccco2)cc1COc1ccc(F)cc1 (centres undefined)	-	-	-9	-	-	-	35%	-	36%
Cc1c(OC(C)C(=O)NCC2CCC(C(=O)O)CC2)ccc2c3c(c(=O)oc12)CCCC3 (centres undefined)	-	-	-	-	-	-	.	.	.
O=C(NCc1ccco1)c1ccc2c(c1)N(Cc1ccccc1)C(=O)CS2	-	-	-	-	-	-	-	-	-
CCCCCCC[C@@H](C/C=C/CCC(=O)N(C)C/C(=C/Cl)C/C(=C\C(=O)N1C[C@H](O)CC1=O)OC)OC	.	.	.	.	-	.	.	.	.
CCN(CC)S(=O)(=O)c1cccc(-c2nnc(SCCOc3ccc(Cl)cc3)o2)c1	-	-	-10	-	-	-	48%	-	-
CC(C)OC(=O)CSc1nc(N2CCOCC2)c2c(c1C#N)CC(C)(C)OC2	-	-	-	-	-	-	.	.	.
